Consider 19 compounds from ChEMBL document CHEMBL3259555, “Aromatic diacylhydrazine derivatives as a new class of polo-like kinase 1 (PLK1) inhibitors” (Eur J Med Chem, 2014).

Data set [1] in a line: cells. The following applies: Homo sapiens, Cancer cell lines, 48 h.
Data set [2] in a line: Cytotoxicity against macrophage (unknown origin) assessed as reduction in cell viability after 24 hrs by MTT assay. It counts as cell-based. Particulars: macrophages (unknown origin). Summed up: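 Macrophages plated at 5×10⁵ cells per well with a range of compound concentrations and incubated 24 h at 37 °C, 5% CO₂. MTT (4 mg/mL stock) added for the final 4 h, plate centrifuged, supernatant removed, DMSO added, absorbance read at 570 nm. Triplicate wells per concentration, assay repeated three times; CC50 (50% viability reduction) given as mean ± SD.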
On the technique in general: Tetrazolium dyes change colour on reduction, which living cells bring about.

For orientation: IC50 means the concentration needed to halve the response being measured. A low value points to inhibition by little substance. As a reminder, the CC50 is the concentration at which the toxic effect on the cells reaches its halfway point. With `O=C(/C=C/c1ccccc1F)NNC(=O)c1ccc2c(c1)OCCO2`, half-maximal inhibition in data set [1] (IC50) was put at 4.51 µM. Also, in data set [2], the CC50 at 24 h came to 302 µM.
On the same counts, the results for `O=C(/C=C/c1ccccc1Cl)NNC(=O)c1ccc2c(c1)OCCO2` are 4.88 µM and 285 µM.
On the same counts, the results for `O=C(/C=C/c1ccccc1Br)NNC(=O)c1ccc2c(c1)OCCO2` are 2.11 µM and 315 µM.
Turning to `Cc1ccccc1/C=C/C(=O)NNC(=O)c1ccc2c(c1)OCCO2`, the IC50 in data set [1] amounted to 7.71 µM. The CC50 at 24 h in data set [2] was determined as 268 µM.
On the same counts, the results for `COc1ccccc1/C=C/C(=O)NNC(=O)c1ccc2c(c1)OCCO2` are 8.06 µM and 312 µM.
On the same counts, the results for `O=C(/C=C/c1ccccc1[N+](=O)[O-])NNC(=O)c1ccc2c(c1)OCCO2` are 0.89 µM and 257 µM.
On the same counts, the results for `O=C(/C=C/c1cccc(F)c1)NNC(=O)c1ccc2c(c1)OCCO2` are 4.11 µM and 221 µM.
`O=C(/C=C/c1cccc(Cl)c1)NNC(=O)c1ccc2c(c1)OCCO2` returned an IC50 in data set [1] of 3.56 µM. Also, the CC50 at 24 h in data set [2] turned out to be 391 µM.
On the same counts, the results for `O=C(/C=C/c1cccc(Br)c1)NNC(=O)c1ccc2c(c1)OCCO2` are 3.33 µM and 351 µM.
On the same counts, the results for `Cc1cccc(/C=C/C(=O)NNC(=O)c2ccc3c(c2)OCCO3)c1` are 2.89 µM and 281 µM.
On the same counts, the results for `COc1cccc(/C=C/C(=O)NNC(=O)c2ccc3c(c2)OCCO3)c1` are 0.17 µM and 398 µM.
As for `O=C(/C=C/c1cccc([N+](=O)[O-])c1)NNC(=O)c1ccc2c(c1)OCCO2`, the 50% inhibitory concentration (IC50) in data set [1] was 1.56 µM. Besides, the CC50 at 24 h in data set [2] was found to be 323 µM.
On the same counts, the results for `O=C(/C=C/c1ccc(F)cc1)NNC(=O)c1ccc2c(c1)OCCO2` are 0.99 µM and 319 µM.
On the same counts, the results for `O=C(/C=C/c1ccc(Cl)cc1)NNC(=O)c1ccc2c(c1)OCCO2` are 1.13 µM and 309 µM.
On the same counts, the results for `O=C(/C=C/c1ccc(Br)cc1)NNC(=O)c1ccc2c(c1)OCCO2` are 2.33 µM and 259 µM.
In the case of `Cc1ccc(/C=C/C(=O)NNC(=O)c2ccc3c(c2)OCCO3)cc1`, the IC50 in data set [1] was 1.05 µM. Moreover, the CC50 at 24 h in data set [2] amounted to 332 µM.
On to `COc1ccc(/C=C/C(=O)NNC(=O)c2ccc3c(c2)OCCO3)cc1`, for which the IC50 in data set [1] came out at 0.93 µM. Also, the CC50 at 24 h in data set [2] was found to be 319 µM.
On the same counts, the results for `O=C(/C=C/c1ccc([N+](=O)[O-])cc1)NNC(=O)c1ccc2c(c1)OCCO2` are 0.61 µM and 295 µM.
`O=C(/C=C/c1ccccc1)NNC(=O)c1ccc2c(c1)OCCO2`: in data set [1], the IC50 was determined as 0.55 µM. Further, the CC50 at 24 h in data set [2] worked out at 312 µM.
